Laboratory results: ChEMBL document CHEMBL1145845, “Acetogenins as selective inhibitors of the human ovarian 1A9 tumor cell line” (2003)
In brackets after ≈: the same amount, converted by molar mass. Activity calls are given as the source filed them.

Experiments:
[1] = tested on: 1A9/ptx-10; assay: Percent inhibition against PTX10 human tumor cell line at >10 ug/mL; type: functional
[2] = tested on: HCT-8; assay: Effective dose required for inhibitory activity against HCT-8 human tumor cell line.; type: functional; details: read-out: ED50 (the source's name)
How it was run: (§1)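 Human tumor lines were grown in RPMI-1640 with 25 mM HEPES, 0.25% sodium bicarbonate, 10% FBS and 100 µg/mL kanamycin. KB-VIN is a vincristine-resistant KB subline, and PTX10 is a 1A9 subline with mutated β-tubulin. Trypsinized cells (1500–7500/well) got compound from DMSO stock for 3 days continuous. Cells were fixed with cold 50% TCA, stained with 0.4% SRB, and read at 562 nm. ED50 is the 50% growth-reduction concentration; not active means ≤5% inhibition at the top concentration.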

[3] = tested on: MCF7; assay: Effective dose required for inhibitory activity against MCF-7 human tumor cell line.; type: functional; details: read-out: ED50 (the source's name); how it was run: as §1
[4] = tested on: KB; assay: Effective dose required for inhibitory activity against KB human tumor cell line.; type: functional; details: read-out: ED50 (the source's name); how it was run: as §1
[5] = tested on: SK-MEL-2; assay: Effective dose required for inhibitory activity against SK-MEL-2 human tumor cell line.; type: functional; details: read-out: ED50 (the source's name); how it was run: as §1
[6] = tested on: 1A9; assay: Effective dose required for inhibitory activity against 1A9 human tumor cell line.; type: functional; details: read-out: ED50 (the source's name); how it was run: as §1
[7] = tested on: HOS; assay: Effective dose required for inhibitory activity against HOS human tumor cell line; Not active; type: functional, cell-based; how it was run: as §1
[8] = tested on: PC-3; assay: Effective dose required for inhibitory activity against PC-3 human tumor cell line.; type: functional; details: read-out: ED50 (the source's name); how it was run: as §1
[9] = tested on: CAKI-1; assay: Effective dose required for inhibitory activity against CAK1 human tumor cell line; type: functional; details: read-out: ED50 (the source's name); how it was run: as §1
[10] = tested on: A549; assay: Effective dose required for inhibitory activity against A549 human tumor cell line.; type: functional; details: read-out: ED50 (the source's name); how it was run: as §1
[11] = tested on: KB; assay: Effective dose required for inhibitory activity against KB-VIN human tumor cell line.; type: functional; details: read-out: ED50 (the source's name); how it was run: as §1
[12] = tested on: SK-MEL-2; assay: Effective dose required for inhibitory activity against SK-MEL-2 human tumor cell line; Not active; type: functional, cell-based; how it was run: as §1
[13] = tested on: CAKI-1; assay: Effective dose required for inhibitory activity against CAK1 human tumor cell line; Not active; type: functional, cell-based; how it was run: as §1
[14] = tested on: HOS; assay: Effective dose required for inhibitory activity against HOS human tumor cell line.; type: functional; details: read-out: ED50 (the source's name); how it was run: as §1
[15] = tested on: A549; assay: Effective dose required for inhibitory activity against A549 human tumor cell line; Not active; type: functional, cell-based; how it was run: as §1
[16] = tested on: 1A9; assay: Percent inhibition against 1A9 human tumor cell line at >10 ug/mL; type: functional
[17] = tested on: PC-3; assay: Effective dose required for inhibitory activity against PC-3 human tumor cell line; Not active; type: functional, cell-based; how it was run: as §1
[18] = tested on: 1A9/ptx-10; assay: Effective dose required for inhibitory activity against PTX10 human tumor cell line; type: functional; details: read-out: ED50 (the source's name); how it was run: as §1
[19] = tested on: MCF7; assay: Percent inhibition against MCF-7 human tumor cell line at <5 ug/mL; type: functional
[20] = tested on: 1A9; assay: Percent inhibition against 1A9 human tumor cell line at 0.10 ug/mL; type: functional
How it was run: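 Human ovarian 1A9 cells grown in RPMI-1640 with 25 mM HEPES, 0.25% sodium bicarbonate, 10% FBS and 100 µg/mL kanamycin. Freshly trypsinized cells seeded at 1500–7500/well; compound added from DMSO-diluted stock; 3-day continuous exposure. Cells fixed with cold 50% TCA, stained with 0.4% SRB, dye solubilized, A562 read. Percent growth inhibition given where <50% at highest concentration.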

SMILES	Inhibition [1] [%]	EC50 [2] [µg/mL]	EC50 [3] [µg/mL]	EC50 [4] [µg/mL]	EC50 [5] [µg/mL]	EC50 [6] [µg/mL]	NA [7]	EC50 [8] [µg/mL]	EC50 [9] [µg/mL]	EC50 [10] [µg/mL]	EC50 [11] [µg/mL]	NA [12]	NA [13]	EC50 [14] [µg/mL]	NA [15]	Inhibition [16] [%]	NA [17]	EC50 [18] [µg/mL]	Inhibition [19] [%]	inhibition at 0.1 µg/mL [20] [%]
CCCCC(O)C(O)C/C=C\CC[C@H](O)[C@@H]1CC[C@@H](CCCCCCCCCCCC[C@H](O)CC2=C[C@H](C)OC2=O)O1 (stereo not given in full)	25	> 20	14.3 (≈ 24 µM)	> 20	> 20	0.87 (≈ 1.46 µM)	inactive	> 20	> 20	> 20	> 20									
CCCCCCCCCCCC[C@H](O)[C@@H]1CC[C@@H]([C@@H](O)CCCCC(=O)CCCCCC2CC(CC(C)=O)C(=O)O2)O1 (stereo not given in full) [ISOANNONACINONE]	19	> 20	> 20	> 20		2.2 (≈ 3.7 µM)	inactive	> 20		> 20	> 20	inactive	inactive							
CCCCCC(O)C(O)CCCCCC[C@H](O)[C@@H]1CC[C@H](CCCCCCCCCC[C@H](O)CC2=C[C@H](C)OC2=O)O1 (stereo not given in full) [MURICIN B]	26	> 20	15.5 (≈ 26 µM)	> 20	> 20	0.52 (≈ 0.871 µM)		> 20		> 20	> 20		inactive	> 20						
CCCCC/C=C\CCC(O)C(O)CCCC[C@@H](O)[C@@H]1CC[C@@H](CCCCCCCCCCCCC2=C[C@H](C)OC2=O)O1 (stereo not given in full)	13	> 20	> 20	> 20			inactive	> 20			> 20	inactive	inactive		inactive	39				
CCCCCCCCCCCC[C@@H](O)[C@H]1CC[C@H]([C@H](O)CCCCCCCCCCCCC2=C[C@H](C)OC2=O)O1 [REL-SOLAMIN]	18	> 20	> 20	> 20		7.8 (≈ 13.8 µM)				> 20	> 20	inactive	inactive	> 20			inactive			
CCCCCC[C@@H](O)CCC[C@H](O)[C@@H]1CC[C@@H]([C@H](O)CC[C@@H](O)[C@@H]2CC[C@@H](CCCCCCCCCC3=C[C@@H](C)OC3=O)O2)O1 [Squamostatin-A]	40	> 20	8 (≈ 12.5 µM)	> 20		0.0087 (≈ 0.0136 µM)		> 20	> 20	> 20	> 20	inactive		> 20						
CCCCCCCCCCCC[C@H](O)[C@@H]1CC[C@@H]([C@@H](O)CCCCCCC(O)CCCCC[C@@H](O)CC2=C[C@H](C)OC2=O)O1 (stereo not given in full) [ANNOMONTACIN]		13.7 (≈ 21.9 µM)		9.2 (≈ 14.7 µM)	14.1 (≈ 22.6 µM)	0.078 (≈ 0.125 µM)		9.2 (≈ 14.7 µM)	15.3 (≈ 24.5 µM)	11.8 (≈ 18.9 µM)	13.7 (≈ 21.9 µM)			14.1 (≈ 22.6 µM)				6.8 (≈ 10.9 µM)	51	
CCCCCCCCCCCC[C@@H](O)[C@H]1CC[C@H]([C@H](O)CCCC[C@H](O)CCCCC[C@@H](O)CC2=CC(C)OC2=O)O1 (stereo not given in full) [ANNONACIN]		7.9 (≈ 13.2 µM)		7.5 (≈ 12.6 µM)	13.8 (≈ 23.1 µM)	0.07 (≈ 0.117 µM)		8.2 (≈ 13.7 µM)	9.8 (≈ 16.4 µM)	7.8 (≈ 13.1 µM)	10.3 (≈ 17.3 µM)			8.2 (≈ 13.7 µM)				6 (≈ 10.1 µM)	62	
CCCCCCCCC[C@H](O)[C@@H]1CC[C@H]([C@H]2CC[C@@H](CCCCCCCCCC[C@H](O)CC3=C[C@H](C)OC3=O)O2)O1	23	> 20	> 20	> 20				> 20		> 20	> 20	inactive	inactive	> 20						47
CCCCCCCCCCCC[C@@H](O)[C@H]1CC[C@H]([C@H](O)CCCCC(O)CCCCCCCC2=C[C@H](C)OC2=O)O1 (stereo not given in full)		10.8 (≈ 18.6 µM)		7.6 (≈ 13.1 µM)	14.2 (≈ 24.4 µM)	0.1 (≈ 0.172 µM)		8.1 (≈ 13.9 µM)	13.9 (≈ 23.9 µM)	9.8 (≈ 16.9 µM)	12.5 (≈ 21.5 µM)			9.8 (≈ 16.9 µM)				5 (≈ 8.61 µM)	55	
